UCH37 inh: human UCH37 deubiquitinating enzyme inhibition | actives 0.33% (n = 330,000) | AID 588478 | purified proteasome/UCH37, Ub-AMC cleavage fluorescence | inhibition, % (concentration not given with the values);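 active = mean inhibition over replicate wells above about 20%, limit read from the data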;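 note: 0% = compound-free wells with enzyme and 100% = wells lacking proteasome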
Target sequence (Q9Y5K5 whole entry, looked up): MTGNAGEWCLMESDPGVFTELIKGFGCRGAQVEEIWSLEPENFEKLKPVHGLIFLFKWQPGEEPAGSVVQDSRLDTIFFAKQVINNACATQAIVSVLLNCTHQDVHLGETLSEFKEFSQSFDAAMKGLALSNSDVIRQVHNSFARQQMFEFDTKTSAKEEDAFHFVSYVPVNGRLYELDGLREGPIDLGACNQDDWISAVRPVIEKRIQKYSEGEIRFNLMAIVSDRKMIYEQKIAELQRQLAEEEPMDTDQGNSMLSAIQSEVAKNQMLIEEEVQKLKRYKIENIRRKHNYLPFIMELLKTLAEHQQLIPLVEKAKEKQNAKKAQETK
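Test system – human UCH37 enzyme supplied as purified proteasome complex · Incubation – 30 min preincubation with enzyme, 25 min cleavage at room temperature · Detection – AMC fluorescence from Ub-AMC cleavage, excitation 355 nm, emission 460 nm · Benchmarks – no-proteasome wells (full inhibition) and compound-free wells (no inhibition)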
Vif imaging: blocks HIV Vif function; HEK293T cells, Vif self-association by quenched fluorescence, imaging, 24 h; inhibition, % at 7.49 µM; actives 0.35% (n = 340,000); in the data active = inhibition above about 50%, passing the limit was not always enough
MsrA inhibitor: inhibitors of bovine MsrA. purified bovine MsrA, absorbance read-out. inhibition, % at 15.5 µM. actives 0.75% (n = 360,000). AID 651718; in the data active = inhibition above about 4.5%;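 note: 0% = vehicle wells with enzyme and 100% = reference inhibitor wells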
Glyco luc inh: N-linked glycosylation inhibition; actives 0.23% (n = 360,000); D54 ERlucT glycosylation luciferase reporter, 24 h; percent of 100 nM tunicamycin response; reporter increase, % at 12.5 µM;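 active = mean luciferase reporter signal, scaled so untreated is 0 and the glycosylation-blocking control 100, at or above a set limit in every replicate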;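 note: luciferase carries N-glycosylation sites so blocking glycosylation raises the light; 0% = median of neutral control wells and 100% = median of 100 nM tunicamycin wells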
bovine MsrA act: activators of bovine methionine sulfoxide reductase A | purified bovine MsrA, absorbance read-out | activation, % at 10.6 µM | actives 0.3% (n = 360,000) | AID 602163; in the data active = activation above about 7.5%;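 note: 0% = vehicle and 100% = reference activator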
aDG glyco act: increases alpha dystroglycan glycosylation; actives 0.22% (n = 360,000); activation, % at 10 µM; Pro5-aDG cells, alpha-DG glycosylation AlphaScreen (IIH6); 0% Pro5, 100% B10-LARGE cell signal;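 active = activation of at least 8% versus controls, or a plate z-score of at least 8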;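 note: Pro5 are CHO cells carrying HIG-tagged alpha-DG that lacks glycosylation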
aDG glyco conf: confirmation of alpha dystroglycan glycosylation activators | activation, % at 10 µM (by protocol) | actives 17% (n = 600) | Pro5-aDG cells, alpha-DG glycosylation, IIH6 AlphaLISA; scaled to LARGE-overexpressing B10 cells as 100% | shares compounds with aDG glyco act;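 active = activation of at least 7% in one or more replicates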;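 note: cells exposed to compound for two days before detection; 0% = DMSO-treated Pro5 cells and 100% = DMSO-treated B10-LARGE cells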
The depositor's hits bear a star. Hits are enriched below; roughly 1.9% of the tested compounds scored in any of these assays.

For O=C(NC1CCCCCCC1)c1cc(COc2ccc3ncccc3c2)on1 the results were UCH37 inh 5.3, Vif imaging -25.4, MsrA inhibitor -0.2, Glyco luc inh -6.1, bovine MsrA act -0.7 and aDG glyco act 1.8.
Cc1onc(-c2ccccc2)c1CNS(=O)(=O)c1ccccc1[N+](=O)[O-] was read as UCH37 inh 5.3, Vif imaging -4.5, MsrA inhibitor 1.6, Glyco luc inh 0.4, bovine MsrA act -7.0, aDG glyco act 2.6* and aDG glyco conf -0.7.
`CCN(CC)c1ccc(C=NNC(=O)CC(C)C)cc1` gave UCH37 inh -190.9.
`CN1CCN(c2ncnc3c2ncn3[C@H]2CN(Cc3ccc(-c4ccccc4)cc3)C[C@@H](CO)O2)CC1` gave Vif imaging 7.8, MsrA inhibitor -0.1, Glyco luc inh -0.2, bovine MsrA act -2.1, aDG glyco act 9.6* and aDG glyco conf 9.8*.
`COC(=O)[C@@]1(C)[C@H]2C(=O)N(Cc3ccccc3)C(=O)[C@H]2[C@H]2CN=C(SCc3ccc(C#N)cc3)N21` gave UCH37 inh 3.1, Vif imaging -5.9, MsrA inhibitor 0.4, Glyco luc inh -0.7, bovine MsrA act 0.0, aDG glyco act 5.6* and aDG glyco conf 1.5.
`S=c1[nH]nc(-c2cc(-c3ccccc3)n[nH]2)n1N=Cc1c(Cl)cccc1Cl` gave UCH37 inh 9.5.
Screening Cc1cccc(S(=O)(=O)c2c(N)n(Cc3ccco3)c3nc4ccccc4nc23)c1 returned UCH37 inh -313.1, Vif imaging -9.5, MsrA inhibitor 1.4, Glyco luc inh -5.9, bovine MsrA act -0.9, aDG glyco act 20.7* and aDG glyco conf 1.0.
For O=C(NN=Cc1ccc(N2CCOCC2)o1)c1cccc([N+](=O)[O-])c1 the results were UCH37 inh 11.4.
CCOc1cc(C=NO)cc(Cl)c1OCC was read as UCH37 inh 1.5.
Screening CCCCc1c(C)nn(-c2nnc3c4ccccc4n(C)c3n2)c1C returned UCH37 inh -0.4, MsrA inhibitor 1.8, Glyco luc inh -3.8, bovine MsrA act -13.6, aDG glyco act 4.2* and aDG glyco conf 2.2.
`Cc1c(O)cc2c(c1O)C(=O)CC(c1ccc(O)cc1)O2` (configuration not stated) gave UCH37 inh 2.5, Vif imaging 10.0, MsrA inhibitor 0.3, Glyco luc inh 0.0, bovine MsrA act -0.7, aDG glyco act 4.7* and aDG glyco conf -0.6.
`CCOc1cc(/C=N/NC(=O)c2ccc(N(C)S(=O)(=O)c3ccccc3)cc2)ccc1OC` gave Vif imaging 2.7, MsrA inhibitor 3.8, Glyco luc inh 1.6, bovine MsrA act -3.1, aDG glyco act 2.4* and aDG glyco conf -1.9.
`CN(Cc1c(C(=O)NN=Cc2cccc(O)c2)nnn1-c1nonc1N)C1CCCCC1` gave UCH37 inh -8.5.
Screening O=C(CSc1nc2ccccc2s1)CSc1nc2ccccc2s1 returned UCH37 inh 1.7, Vif imaging 7.0, MsrA inhibitor -0.2, Glyco luc inh 2.0, bovine MsrA act 0.8, aDG glyco act 6.8* and aDG glyco conf -1.0.
For Nc1nc(-c2c[nH]c3ccccc23)cs1 the results were UCH37 inh 1.6, MsrA inhibitor 0.9, Glyco luc inh 4.4, bovine MsrA act 2.7, aDG glyco act 9.1* and aDG glyco conf 1.8.
Screening N#Cc1ccccc1Cn1c(=O)n(-c2ccc(CC(=O)NCc3ccco3)cc2)c(=O)c2sccc21 returned UCH37 inh 5.3, Vif imaging -9.2, MsrA inhibitor -0.7, Glyco luc inh 0.6, bovine MsrA act -0.5, aDG glyco act 10.2* and aDG glyco conf 0.1.
`CC(C)(C)c1ccc(C(=O)Nc2ccc(C(=O)NCc3cccnc3)cc2)cc1` gave UCH37 inh -1.5, Vif imaging 6.4, MsrA inhibitor -0.1, Glyco luc inh -6.0, bovine MsrA act -0.2, aDG glyco act 2.3* and aDG glyco conf 4.5*.
O=C(O)c1ccc(C=Nn2cc(-c3ccccc3)[nH]c2=S)cc1 was read as UCH37 inh 9.3.
For CN(C)c1ccc(NC(=O)COC(=O)c2ccc3c(c2)OCO3)cc1 the results were Vif imaging 15.2, MsrA inhibitor 0.0, Glyco luc inh 1.1, bovine MsrA act -1.7 and aDG glyco act -0.1.
`O=C(NC(=S)NCc1cccnc1)c1cc(Br)ccc1Cl` gave UCH37 inh 0.4, MsrA inhibitor 0.3, bovine MsrA act -12.5, aDG glyco act 3.5* and aDG glyco conf 0.9.
For O=C(NN=Cc1cccs1)c1cccs1 the results were UCH37 inh 5.5.
For Cc1ccc(C)c(N2C(=O)CSC2=NNC(=O)c2ccccc2Cl)c1 the results were UCH37 inh 5.2.
`COc1ccc2ccccc2c1C=NNC(=O)c1ccccc1F` gave UCH37 inh -0.3.
`O=C(Cn1cnc2ccccc21)Nc1ccc(SC(F)F)cc1` gave UCH37 inh 1.6, Vif imaging -26.5, MsrA inhibitor 0.4, Glyco luc inh 2.8, bovine MsrA act -3.6, aDG glyco act 10.5* and aDG glyco conf 0.8.
Screening NS(=O)(=O)c1ccc(CCNCc2cc(Br)ccc2OCc2ccccc2F)cc1 returned UCH37 inh 4.8, Vif imaging -5.5, MsrA inhibitor -0.5, Glyco luc inh -4.6, bovine MsrA act -1.8, aDG glyco act 7.6* and aDG glyco conf 1.2.
O=C(Nc1ccnn1C1CCN(Cc2cccc(OCCO)c2)CC1)C1CC1 was read as UCH37 inh 2.3, Vif imaging 0.6, MsrA inhibitor -0.7, Glyco luc inh 0.2, bovine MsrA act -4.9, aDG glyco act 6.0* and aDG glyco conf -0.7.
Screening Cn1nccc1C(=O)Nc1ccc(Cl)cc1 returned UCH37 inh 5.3, Vif imaging 3.0, MsrA inhibitor 0.8, Glyco luc inh 0.9, bovine MsrA act -3.4 and aDG glyco act -0.1.
`Cc1c(NC(=S)/C=C2\N(C)c3ccccc3C2(C)C)c(=O)n(-c2ccccc2)n1C` gave UCH37 inh 8.2, Vif imaging 2.3, MsrA inhibitor 3.8, Glyco luc inh -1.4, bovine MsrA act -5.3 and aDG glyco act 0.4.
For O=[N+]([O-])c1cc(Br)c(O)c(C=NNc2nc3ccccc3s2)c1 the results were UCH37 inh 3.3.

Screening results: PubChem, several laboratories
